Measured values taken from ChEMBL document CHEMBL1128547, “Selective inhibitors of Candida albicans dihydrofolate reductase: activity and selectivity of 5-(arylthio)-2,4-diaminoquinazolines” (J Med Chem, 1995).
Values after ≈ are worked out from the molar mass of the structure shown.

Experiments:
[1] = tested on: Candida albicans; assay: Minimum inhibitory concentration required to inhibit Candida albicans (in vitro); assay type: functional
Summary of the method: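 Broth dilution in defined medium (NH4Cl, K2HPO4, MgSO4, sodium citrate, PIPES, biotin, glucose; pH 7.1), strain P712 from frozen log-phase stocks. Inoculum 4500 CFU per 3 mL tube, final drug 50–0.01 μg/mL, or microtiter wells (0.05 mL) with 4-fold dilutions. 28 °C, 160 rpm, 20–24 h.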

[2] = tested on: Candida albicans; assay: Ratio of I50 evaluated for inhibition of DHFR in humans to Candida albicans
Summary of the method: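 Selectivity index is the human DHFR I50 divided by the C. albicans DHFR I50. The C. albicans enzyme (E. coli-expressed, 0.2 nM) was run in 0.1 M imidazole chloride, pH 6.4. Recombinant human enzyme (2 nM) was run in 50 mM Sorenson's phosphate, pH 7.0. Enzyme, NADPH and inhibitor were preincubated 2 min before substrate was added. I50 came from linear regression of % inhibition of steady-state velocity vs log concentration.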

Row | Structure (SMILES) | MIC [1] | Selectivity index [2]
1 | Nc1nc(N)c2c(Sc3ccc(Br)cc3)cccc2n1 | 0.25 µg/mL (≈ 0.72 µM) | 100
2 | CC(C)(C)c1ccc(Sc2c(C#N)ccc3nc(N)nc(N)c23)cc1 | > 5 µg/mL | 
3 | Nc1nc(N)c2c(Sc3ccc(C(F)(F)F)cc3)cccc2n1 | 25 µg/mL (≈ 74.3 µM) | 5
4 | Nc1nc(N)c2c(Sc3ccccc3Cl)cccc2n1 | 1 µg/mL (≈ 3.3 µM) | 2
5 | Cc1ccc(Sc2cccc3nc(N)nc(N)c23)cc1 | 0.25 µg/mL (≈ 0.885 µM) | 
6 | COc1ccc(OC)c(Cc2cnc3nc(N)nc(N)c3c2C)c1 [PIRITREXIM] | > 10 µg/mL | 
7 | COc1cccc(Sc2cccc3nc(N)nc(N)c23)c1 | 0.25 µg/mL (≈ 0.838 µM) | 
8 | COc1cc(Sc2cccc3nc(N)nc(N)c23)cc(OC)c1OC | 5 µg/mL (≈ 13.9 µM) | 
9 | Nc1nc(N)c2c(Sc3ccc(F)cc3)cccc2n1 | 0.25 µg/mL (≈ 0.873 µM) | 40
10 | COc1cc(Cc2cnc(N)nc2N)cc(OC)c1OC [TRIMETHOPRIM] | > 50 µg/mL | 
11 | Nc1nc(N)c2c(Sc3cccc(Cl)c3)cccc2n1 | 0.5 µg/mL (≈ 1.65 µM) | 6
12 | CCN(CC)c1ccc(Sc2cccc3nc(N)nc(N)c23)cc1 | 2.5 µg/mL (≈ 7.36 µM) | 
13 | CC(C)(C)c1ccc(Sc2c(N)ccc3nc(N)nc(N)c23)cc1 | 5 µg/mL (≈ 14.7 µM) | 
14 | N#Cc1ccc(Sc2cccc3nc(N)nc(N)c23)cc1 | > 50 µg/mL | 100
15 | CC(C)(C)c1ccc(Sc2cccc3nc(N)nc(N)c23)cc1 | 0.1 µg/mL (≈ 0.308 µM) | 
16 | COc1ccc(Sc2cccc3nc(N)nc(N)c23)cc1OC | > 50 µg/mL | 79

Row | Structure (SMILES) | MIC [1] | Selectivity index [2]
17 | CCC(C)(C)c1ccc(Sc2cccc3nc(N)nc(N)c23)cc1 | 10 µg/mL (≈ 29.5 µM) | 10
18 | CC(C)c1ccc(Sc2cccc3nc(N)nc(N)c23)cc1 | 0.25 µg/mL (≈ 0.805 µM) | 
19 | Nc1ccc(Sc2cccc3nc(N)nc(N)c23)cc1 | 2.5 µg/mL (≈ 8.82 µM) | 5
20 | Nc1nc(N)c2c(Sc3ccc(Cl)cc3)cccc2n1 | 0.5 µg/mL (≈ 1.65 µM) | 
21 | Nc1nc(N)c2c(Sc3ccc(O)cc3)cccc2n1 | 10 µg/mL (≈ 35.2 µM) | 5
22 | CC(C)COc1ccc2nc(N)nc(N)c2c1Sc1ccc(C(C)(C)C)cc1 | 0.8 µg/mL (≈ 2.02 µM) | 10
23 | Nc1nc(N)c2c(Sc3ccc([N+](=O)[O-])cc3)cccc2n1 | 50 µg/mL (≈ 160 µM) | 100
24 | CCOc1ccc2nc(N)nc(N)c2c1Sc1ccc(C(C)(C)C)cc1 | 1 µg/mL (≈ 2.71 µM) | 
25 | CCc1nc(N)nc(N)c1-c1ccc(Cl)cc1 [PYRIMETHAMINE] | > 50 µg/mL | 
26 | CCCCCCc1ccc(Sc2cccc3nc(N)nc(N)c23)cc1 | 50 µg/mL (≈ 142 µM) | 
27 | COc1ccc(Sc2cccc3nc(N)nc(N)c23)cc1 | 0.25 µg/mL (≈ 0.838 µM) | 
28 | COc1cc(NCc2ccc3nc(N)nc(N)c3c2C)cc(OC)c1OC [TRIMETREXATE] | > 50 µg/mL | 
29 | Nc1nc(N)c2c(Sc3ccc(C4CCCCC4)cc3)cccc2n1 | 1 µg/mL (≈ 2.85 µM) | > 200
30 | Nc1nc(N)c2c(Sc3ccccc3)cccc2n1 | 0.05 µg/mL (≈ 0.186 µM) | 
31 | Nc1nc(N)c2c(Sc3ccc(N4CCOCC4)cc3)cccc2n1 | > 50 µg/mL | 
32 | COc1ccccc1Sc1cccc2nc(N)nc(N)c12 | 10 µg/mL (≈ 33.5 µM) | 4
